From PubChem BioAssay
HNF4A DNA FP: change in binding of human HNF4 alpha to DNA; HNF4a-FITC DNA binding, fluorescence polarization, 1 h; P41235; 360,000 compounds, 0.3% hits; activity change, % at 10 µM; in the data active = activity change above about 30%, passing the limit was not always enough
Target sequence (P41235 whole entry, looked up): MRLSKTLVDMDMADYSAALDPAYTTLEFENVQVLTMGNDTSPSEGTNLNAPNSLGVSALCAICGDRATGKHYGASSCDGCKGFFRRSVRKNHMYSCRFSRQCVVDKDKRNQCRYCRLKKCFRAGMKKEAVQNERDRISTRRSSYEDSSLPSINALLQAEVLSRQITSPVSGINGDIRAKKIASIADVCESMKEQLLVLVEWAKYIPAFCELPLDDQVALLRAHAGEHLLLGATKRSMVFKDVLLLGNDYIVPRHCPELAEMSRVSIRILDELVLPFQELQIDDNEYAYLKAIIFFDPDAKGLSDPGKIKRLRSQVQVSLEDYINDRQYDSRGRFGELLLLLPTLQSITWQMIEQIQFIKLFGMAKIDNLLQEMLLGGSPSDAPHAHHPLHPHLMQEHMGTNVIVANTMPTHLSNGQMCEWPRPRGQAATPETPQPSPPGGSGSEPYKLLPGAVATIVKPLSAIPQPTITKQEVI
CSN inh: blocks human CSN-mediated cullin deneddylation. Q92905. Purified CSN, SCF-Nedd8-OG deneddylation, fluorescence polarization. inhibition, % at 12.5 µM. 360,000 compounds, 0.38% hits;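 active = pattern-corrected inhibition above about 35%, with an unprinted fluorescence ratio check between 0.5 and 1.5, limit read from the data, passing the limit was not always enough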;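 note: 0% = enzyme with substrate and 100% = substrate without enzyme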
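Test system: purified human Csn5 enzyme expressed in HEK293T cells. Amount: 0.24 nM enzyme. Reagent: SCFSkp2-Nedd8OG substrate at 10 nM final. Schedule: 90 min incubation of compound, enzyme and substrate at room temperature. Detection: fluorescence polarization. Read-out: % inhibition of substrate cleavage by Csn5.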
TPT1 inhibitor: blocks Candida albicans tRNA 2'-phosphotransferase; recombinant caTPT1, FP RNA substrate dephosphorylation; AID 1962; 300,000 compounds, 0.81% hits; inhibition, % at 5 µM;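 active = inhibition above the mean of all tested compounds plus 3 SD, set per screening campaign, cut at about 24% in these data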;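 note: plate controls were DMSO alone for no effect and ferristatin control at 100 nM for full effect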
Rpn11 block: Rpn11 (human) deubiquitinase inhibition. 360,000 compounds, 0.59% hits. human 26S proteasome, Ub4-pepOG fluorescence polarization; 20S core pre-blocked with epoxomicin. inhibition, % at 20 µM. O00487. AID 588493;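 active = inhibition at 20 µM, scaled to each plate's controls, above about 33%, limit read from the data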
Myeloid diff 2: compounds promoting myeloid differentiation | ER-HoxA9 myeloid progenitors, lysozyme-GFP differentiation, flow cytometry | calls only at 10 µM | 360,000 compounds, 1% hits | AID 624256;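 active = normalized GFP-positive differentiation at or above the plate's own cutoff, the solvent-only control mean plus 3 SD; inconclusive = no clear call, values can overlap the other calls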;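 note: cells exposed to compound for four days before flow analysis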
* marks the source's active call; other numbers are inactive results; i = inactive; ? = inconclusive; . = no result given; + = active, no number. Rows were chosen to be rich in hits. Some 2.3% of all compounds tested hit in one or more screens of this group.

SMILES | HNF4A DNA FP | CSN inh | TPT1 inhibitor | Rpn11 block | Myeloid diff 2
COc1ccc(C2C3=C(CC(C)(C)CC3=O)Nc3c2c(=O)[nH]c2nc(C)nn32)cc1 (stereo unspecified) | -3 | 2 | 3 | -5 | +
CCc1ccc(CN(C)C(=O)c2ccc3c(c2)OCCO3)cc1 | 0 | 4 | -4 | -1 | +
CC(C)(C)NC(=O)NC(=O)CN1CCCc2ccccc21 | -19 | -1 | 18 | 0 | +
COC(=O)c1cnn(-c2nc(-c3ccccc3)cs2)c1N | 0 | 3 | -1 | 6 | i
CC(=O)C1=C(C)NC(SCC(=O)c2ccccc2)=C(C#N)C1c1ccco1 (stereo unspecified) | . | . | 10 | . | .
Cc1ccc(N(C(=O)CNC(=O)c2ccco2)C(C(=O)NC2CCCC2)c2cccnc2)c(C)c1 (stereo unspecified) | 0 | 1 | -1 | -6 | +
NC(=O)c1c(N)[nH]c(C(=O)c2ccccc2)c1-c1ccccc1Br | 4 | 108* | . | . | i
COc1ccc(CC(N)c2csc(Nc3cc(NCc4ccco4)ncn3)n2)cc1 (stereo unspecified) | 5 | 1 | . | 9 | i
CCN(CC)C(=O)Cn1cc(C(=O)C(=O)Nc2ccc3c(c2)OCCO3)c2ccccc21 | -2 | -1 | -1 | 5 | i
CC1=Nc2ccccc2/C1=C/c1c(C)[nH]c2ccccc12 | 4 | -4 | . | 10 | +
Cc1ccc(C)c(C(=O)COC(=O)c2ccccc2N2C(=O)C3C4CCC(C4)C3C2=O)c1 (stereo unspecified) | 7 | 2 | -5 | -2 | i
COc1ccc(OC)c(C2=NS(=O)(=O)N(C)C(C(=O)NCc3ccco3)=C2)c1 | 0 | 0 | -3 | -1 | i
CC(=O)N1CCC(C(=O)N2c3ccccc3N=C(c3ccc(C(F)(F)F)cc3)C2C(=O)NC2CCCC2)CC1 (stereo unspecified) | -2 | 0 | . | . | i
COc1cc(C(=O)Oc2c(CN3CCOCC3)cc(Cl)c3cccnc23)cc(OC)c1OC | 0 | 1 | -3 | -9 | +
COc1ccc(Oc2ccc(-c3ccn[nH]3)cc2)cc1 | 0 | -1 | -2 | 4 | i
N#Cc1ccccc1S(=O)(=O)N1CCNS(=O)(=O)c2ccccc21 | -3 | 6 | . | -1 | i
O=C(Nc1ccccc1N1CCCC1)c1ccccc1F | 38* | 0 | -2 | -3 | i
CC1(C(=O)NS(=O)(=O)c2cccs2)CCN1C(=O)c1ccco1 (stereo unspecified) | 6 | -3 | . | -2 | i
CC1CN(C(=O)COC(=O)Cc2ccc(Cl)cc2)CC(C)O1 (stereo unspecified) | 3 | -7 | . | 0 | i
Cc1ccc(-c2nc3cccnc3s2)cc1NC(=O)C1c2ccccc2Oc2ccccc21 | 40* | 36* | . | 23 | i
CN1\C(=C/C=C/C=C/C=[N+](C)C)C(C)(C)c2ccccc21 | 102* | 120 | . | . | +
CCN(CC)Cc1c(O)ccc2occ(C(=O)c3ccc(OC)cc3)c12 | -1 | -3 | 2 | -5 | i
N#Cc1cc2cc3c(cc2nc1Cl)OCCO3 | 18 | 61* | . | 36 | i
CC(=O)N(C)c1nc(N)n(-c2ccccc2)n1 | -1 | 2 | -2 | 1 | i
COc1ccc(/C=C/C(=O)c2ccc(O)cc2)cc1CN1CCOCC1 | -2 | -12 | 3 | -4 | +
SMILES | HNF4A DNA FP | CSN inh | TPT1 inhibitor | Rpn11 block | Myeloid diff 2
CC(=O)Nc1cccc(N=NN2CCOCC2)c1 | 3 | -3 | -3 | 3 | i
O=C(c1cccc([N+](=O)[O-])c1)N1CCN(c2cccc(Cl)c2)CC1 | 2 | -8 | -1 | 2 | +
O=[N+]([O-])c1cccc(C=NNc2ccccc2)c1 | -3 | -1 | . | -3 | i
N#Cc1csc(CCNC(=O)c2ccccc2)n1 | -1 | -4 | . | -4 | i
CCN(CC)C(=O)COc1ccc2oc(-c3ccco3)cc(=O)c2c1 | -5 | 1 | -75 | 0 | i
Cc1ccc2ncc(S(=O)(=O)c3ccccc3)c(N3CCCCC3C)c2c1 (stereo unspecified) | 0 | 3 | -1 | -8 | +
CCOc1cccc2cc(-c3nnc(NCc4ccc5c(c4)OCO5)s3)c(=O)oc12 | 52* | 46* | 4 | 0 | i
